ChEMBL document CHEMBL2146381, “Structure-activity relationship (SAR) study of ethyl 2-amino-6-(3,5-dimethoxyphenyl)-4-(2-ethoxy-2-oxoethyl)-4H-chromene-3-carboxylate (CXL017) and the potential of the lead against multidrug resistance in cancer treatment” (J Med Chem, 2012)

Legend:
HL-60 [1] = experiment: Cytotoxicity against human HL60 cells assessed as cell viability after 48 hrs by celltiter-blue assay; assay type: functional, cell-based; settings: HL-60, 48 h
Summary of the method: (§1)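 Tumour cell growth inhibition was measured in vitro, following the lab's established procedure. IC50 values are the mean of at least two independent experiments, each run in triplicate.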

K562 [2] = experiment: Cytotoxicity against human K562 cells assessed as cell viability after 48 hrs by celltiter-blue assay; assay type: functional, cell-based; settings: K562, 48 h; summary of the method: as §1
CCRF-CEM [3] = experiment: Cytotoxicity against human CCRF-CEM cells assessed as cell viability after 48 hrs by celltiter-blue assay; assay type: functional, cell-based; summary of the method: as §1
HL-60 [4] = experiment: Ratio of IC50 for human HL60/MX2 cells to IC50 for human HL60 cells; assay type: functional
Summary of the method: (§2)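 Each resistant subline and its matched parental line were tested in the same growth-inhibition assay, with IC50 taken as the mean of at least two independent experiments in triplicate. The MDR/parental IC50 ratio is reported as relative sensitivity: above 1 means resistance, below 1 means collateral sensitivity. Parental lines came from different sources for each resistant pair.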

HL-60 [5] = experiment: Ratio of IC50 for human HL60/ADR cells to IC50 for human HL60 cells; assay type: functional; summary of the method: as §2
HL-60 [6] = experiment: Ratio of IC50 for daunorubicin-resistant human HL60 cells to IC50 for human HL60 cells; assay type: functional; summary of the method: as §2
HL-60 [7] = experiment: Ratio of IC50 for doxorubicin-resistant human HL60 cells to IC50 for human HL60 cells; assay type: functional; summary of the method: as §2
K562 [8] = experiment: Ratio of IC50 for doxorubicin-resistant human K562 cells to IC50 for human K562 cells; assay type: functional; summary of the method: as §2
K562 [9] = experiment: Ratio of IC50 for human K562/HHT300 cells to IC50 for human K562 cells; assay type: functional; summary of the method: as §2
CCRF-CEM [10] = experiment: Ratio of IC50 for human CCRF-CEM/C2 cells IC50 for human CCRF-CEM cells; assay type: functional; summary of the method: as §2
CCRF-CEM [11] = experiment: Ratio of IC50 for human CCRF-CEM/VM-1-5 cells IC50 for human CCRF-CEM cells; assay type: functional; summary of the method: as §2
CCRF-CEM [12] = experiment: Ratio of IC50 for human CCRF-CEM/VLB100 cells IC50 for human CCRF-CEM cells; assay type: functional; summary of the method: as §2

CC(C)(C)c1ccc(NC(=S)N/N=C2\C(=O)Nc3ccccc32)cc1
IC50 (HL-60 [1]): 6.8 µM | IC50 (K562 [2]): 26.9 µM | IC50 (CCRF-CEM [3]): 7.05 µM | Ratio IC50 (HL-60 [4]): 0.86 | Ratio IC50 (HL-60 [5]): 0.47 | Ratio IC50 (HL-60 [6]): 0.64 | Ratio IC50 (HL-60 [7]): 1 | Ratio IC50 (K562 [8]): 0.47 | Ratio IC50 (K562 [9]): 0.43 | Ratio IC50 (CCRF-CEM [10]): 0.58 | Ratio IC50 (CCRF-CEM [11]): 2.1 | Ratio IC50 (CCRF-CEM [12]): 0.66

CCOC(=O)CC1C(C(=O)OCC)=C(N)Oc2ccc(-c3cc(OC)cc(OC)c3)cc21 (racemic)
IC50 (HL-60 [1]): 10.7 µM

CC[C@]1(O)C[C@H]2CN(CCc3c([nH]c4ccccc34)[C@@](C(=O)OC)(c3cc4c(cc3OC)N(C=O)[C@H]3[C@@](O)(C(=O)OC)[C@H](OC(C)=O)[C@]5(CC)C=CCN6CC[C@]43[C@@H]65)C2)C1 [VINCRISTINE]
IC50 (HL-60 [1]): 6e-05 µM | IC50 (K562 [2]): 0.0001 µM | IC50 (CCRF-CEM [3]): 0.00017 µM | Ratio IC50 (HL-60 [4]): 1 | Ratio IC50 (HL-60 [5]): 1 | Ratio IC50 (HL-60 [7]): >1000 | Ratio IC50 (K562 [8]): >1000 | Ratio IC50 (K562 [9]): >1000 | Ratio IC50 (CCRF-CEM [10]): 1 | Ratio IC50 (CCRF-CEM [11]): 1 | Ratio IC50 (CCRF-CEM [12]): >1000

C#CCOC(=O)CC1C(C(=O)OCC#C)=C(N)Oc2ccc(-c3ccc(NC)cc3)cc21 (racemic)
IC50 (HL-60 [1]): 2.45 µM

C/C=C(/C)C(=O)O[C@H]1C(C)=C2[C@H]([C@@H]1OC(=O)CCCCCCC)[C@@](C)(OC(C)=O)C[C@H](OC(=O)CCC)[C@@]1(O)[C@H]2OC(=O)[C@@]1(C)O [THAPSIGARGIN]
IC50 (HL-60 [1]): 0.007 µM | IC50 (K562 [2]): 0.17 µM | IC50 (CCRF-CEM [3]): 0.27 µM | Ratio IC50 (HL-60 [4]): 0.02 | Ratio IC50 (HL-60 [5]): 1 | Ratio IC50 (HL-60 [6]): >50 | Ratio IC50 (HL-60 [7]): >50 | Ratio IC50 (K562 [8]): 4.2 | Ratio IC50 (K562 [9]): >10 | Ratio IC50 (CCRF-CEM [10]): 1.45 | Ratio IC50 (CCRF-CEM [11]): 1 | Ratio IC50 (CCRF-CEM [12]): 7.7

CCOC(=O)CC1C(C#N)=C(N)Oc2ccc(-c3cc(OC)cc(OC)c3)cc21 (racemic)
IC50 (HL-60 [1]): 19.6 µM

C#CCOC(=O)CC1C(C#N)=C(N)Oc2ccc(-c3cccc(N)c3)cc21 (racemic)
IC50 (HL-60 [1]): 43.9 µM

C#CCOC(=O)CC1C(C(=O)OCC)=C(N)Oc2ccc(-c3ccc(NCC)cc3)cc21 (racemic)
IC50 (HL-60 [1]): 33 µM

C#CCOC(=O)CC1C(C(=O)OCC#C)=C(N)Oc2ccc(-c3cccc(NCC)c3)cc21 (racemic)
IC50 (HL-60 [1]): 1.86 µM

CCOC(=O)CC1C(C(=O)OCC)=C(N)Oc2ccc(-c3cccc(N)c3)cc21 (racemic)
IC50 (HL-60 [1]): 20.2 µM

COc1cc([C@@H]2c3cc4c(cc3[C@@H](O[C@@H]3O[C@@H]5CO[C@@H](C)O[C@H]5[C@H](O)[C@H]3O)[C@H]3COC(=O)[C@H]23)OCO4)cc(OC)c1O [ETOPOSIDE]
IC50 (HL-60 [1]): 0.11 µM | IC50 (K562 [2]): 2.3 µM | IC50 (CCRF-CEM [3]): 0.24 µM | Ratio IC50 (HL-60 [4]): 9 | Ratio IC50 (HL-60 [5]): >10 | Ratio IC50 (HL-60 [6]): >50 | Ratio IC50 (HL-60 [7]): >200 | Ratio IC50 (K562 [8]): >15 | Ratio IC50 (K562 [9]): >1000 | Ratio IC50 (CCRF-CEM [10]): 2.5 | Ratio IC50 (CCRF-CEM [11]): >50 | Ratio IC50 (CCRF-CEM [12]): 8.6

COC(=O)CC1C(C(=O)OC)=C(N)Oc2ccc(-c3cc(OC)cc(OC)c3)cc21 (racemic)
IC50 (HL-60 [1]): 2.42 µM

CCOC(=O)CC1C(C(=O)OCC)=C(N)Oc2ccc(-c3cccc(C(N)=O)c3)cc21 (racemic)
IC50 (HL-60 [1]): 5.4 µM

CCOC(=O)CC1C(C(=O)OC)=C(N)Oc2ccc(-c3cc(OC)cc(OC)c3)cc21 (racemic)
IC50 (HL-60 [1]): 10.8 µM

CCOC(=O)CC1C(C(=O)OCC)=C(N)Oc2ccc(-c3ccccn3)cc21 (racemic)
IC50 (HL-60 [1]): 76.9 µM

C#CCOC(=O)CC1C(C(=O)OCC#C)=C(N)Oc2ccc(-c3cccc(N(C)C)c3)cc21 (racemic)
IC50 (HL-60 [1]): 12 µM

CCOC(=O)CC1C(C(=O)OCC)=C(N)Oc2ccc(-c3ccco3)cc21 (racemic)
IC50 (HL-60 [1]): > 80 µM

CCOC(=O)CC1C(C(=O)OCC)=C(N)Oc2ccc(-c3ccc(F)cc3)cc21 (racemic)
IC50 (HL-60 [1]): 72.1 µM

CCOC(=O)CC1C(C(=O)OCC)=C(N)Oc2ccc(-c3ccc(N)cc3)cc21 (racemic)
IC50 (HL-60 [1]): 22.3 µM

CCOC(=O)CC1C(C(=O)OCC)=C(N)Oc2ccc(-c3ccncc3)cc21 (racemic)
IC50 (HL-60 [1]): 10.2 µM

C#CCOC(=O)CC1C(C(=O)OCC#C)=C(N)Oc2ccc(-c3ccc(N)cc3)cc21 (racemic)
IC50 (HL-60 [1]): 0.61 µM | IC50 (K562 [2]): 2.36 µM | IC50 (CCRF-CEM [3]): 1.47 µM | Ratio IC50 (HL-60 [4]): 1 | Ratio IC50 (HL-60 [5]): 0.26 | Ratio IC50 (HL-60 [6]): 0.27 | Ratio IC50 (HL-60 [7]): 0.6 | Ratio IC50 (K562 [8]): 1.08 | Ratio IC50 (K562 [9]): 1.1 | Ratio IC50 (CCRF-CEM [10]): 0.54 | Ratio IC50 (CCRF-CEM [11]): 0.42 | Ratio IC50 (CCRF-CEM [12]): 0.93

C#CCOC(=O)CC1C(C(=O)OCC#C)=C(N)Oc2ccc(-c3cccc(NCCO)c3)cc21 (racemic)
IC50 (HL-60 [1]): 0.63 µM

CCOC(=O)CC1C(C(=O)OCC)=C(N)Oc2ccc(-c3cc(F)cc(F)c3)cc21 (racemic)
IC50 (HL-60 [1]): 35.9 µM
